Bioassay records deposited in PubChem by The Scripps Research Institute Molecular Screening Center.
An excerpt weighted towards active compounds, which were near 1.9% of everything screened.
DDE Tn6 FP inh: inhibitors of Tn6 peptide binding to fibrin DD(E), primary screen, biochemical, fluorescence polarization, human fibrin, Tn6 probe; Fibrinogen beta chain (Homo sapiens), P02675; AID 720509, 2013; Fibrin DD(E) TRITC-Tn6 fluorescence polarization displacement; inhibition, % at 8.3 µM; 0.21% of 370,000 active;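 active = inhibition above a per-campaign cutoff: mean of compounds within control limits plus 3 SD, cut at about 15% in these data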;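 note: 0% = median of all compound wells on the plate and 100% = blocking peptide control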
MBD2 DNA inh: inhibitors of MBD2 binding to methylated DNA, primary screen, biochemical, TR-FRET, DNA-binding domain, human. MBD2 binding to methylated oligonucleotide. inhibition, % at 4.4 µM. 0.31% of 370,000 active; in the data active = inhibition above about 13%
Target sequence (Q9UBB5 whole entry, looked up, the tested form may be a part): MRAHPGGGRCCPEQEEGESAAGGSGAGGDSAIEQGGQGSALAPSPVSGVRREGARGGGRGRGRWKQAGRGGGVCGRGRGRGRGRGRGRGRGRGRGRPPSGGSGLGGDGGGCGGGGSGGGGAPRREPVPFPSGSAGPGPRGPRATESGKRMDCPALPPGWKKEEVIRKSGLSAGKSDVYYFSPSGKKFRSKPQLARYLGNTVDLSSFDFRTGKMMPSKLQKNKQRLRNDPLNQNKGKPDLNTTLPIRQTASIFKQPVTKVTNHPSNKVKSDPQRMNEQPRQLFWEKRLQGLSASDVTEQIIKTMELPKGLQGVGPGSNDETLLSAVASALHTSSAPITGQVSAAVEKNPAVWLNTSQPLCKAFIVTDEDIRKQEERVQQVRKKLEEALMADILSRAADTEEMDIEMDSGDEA
UHRF1 binding: UHRF1 methylated DNA binding inhibitors, primary screen, counter-screen for MBD2 inhibitor project, biochemical, TR-FRET, human UHRF1, single concentration; 0.75% of 370,000 active; E3 ubiquitin-protein ligase UHRF1 (Homo sapiens), Q96T88; inhibition, % at 4.4 µM; UHRF1 binding to methylated oligo; in the data active = inhibition above about 21%;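 note: UHRF1 SRA domain binding a hemimethylated CpG hairpin DNA probe; 0% = median of test compound wells and 100% = reference inhibitor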
LEDGF integ inh: blockers of LEDGF/p75-dependent integrase strand transfer – biochemical, TR-FRET, high throughput, primary screen; HIV-1 integrase (with human LEDGF/p75); TR-FRET IN-LEDGF/p75 DNA integration, Eu/Cy5; inhibition, % at 3.7 µM; 0.64% of 370,000 active;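 active = inhibition above the screen-wide mean plus 3 SD, cut at about 13% in these data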;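 note: signal is the Cy5 over europium emission ratio at 671 and 618 nm; 0% = plate median of compound wells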
TDP2 inh: human TDP2 enzyme inhibitors, primary screen, biochemical, epi absorbance, recombinant enzyme | Tyrosyl-DNA phosphodiesterase 2 (Homo sapiens), O95551 | T5PNP hydrolysis, p-nitrophenol absorbance 415 nm | AID 720702, 2013 | 0.34% of 370,000 active | inhibition, % at 12.8 µM;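 active = inhibition above the mean of all tested compounds plus 3 SD, set per campaign, cut at about 25% in these data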;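 note: 0% = DMSO with enzyme and 100% = buffer with substrate but no TDP2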
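Read-out basis: percent inhibition. System: recombinant human TDP2. Buffer or medium: Mg2+-containing Tris-HCl buffer, pH 7.5. Repeats: single replicate. Timing: reaction 2 h, 37 °C. Benchmarks: high control without enzyme, low control DMSO plus TDP2. Probe or stimulus: 5 mM T5PNP. Doses: 12.8 µM only. Measured by: epi absorbance of p-nitrophenol freed from T5PNP by hydrolysis.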
DDE Tn7 FP inh: inhibitors of Tn7 peptide binding to fibrin DD(E), primary screen, biochemical, fluorescence polarization, human fibrin, Tn7 probe | Fibrinogen beta chain (Homo sapiens), P02675 | FP displacement of FITC-Tn7 peptide from fibrin DD(E); 0% = median of compound wells per plate | inhibition, % at 8.3 µM | 0.13% of 370,000 active;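 active = inhibition above the mean of compounds falling within the control limits plus 3 SD of them, cut at about 14% in these data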;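 note: 0% = plate median of compound wells and 100% = 10 µM Aha-Tn7 peptide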
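Assay system: human fibrin DD(E). Input: DD(E) 2 µM final. Medium: Tris buffer with calcium and detergent, pH 7.8. Compound dosing: single point at 8.3 µM. Timing: 10 min plus 3 h, room temperature. Technique: fluorescence polarization of the labelled Tn7 tracer. Read-out: percent inhibition. Replicates: singlicate testing.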
IN multimer up: HIV-1 IN multimer formation enhancers, counter-screen for LEDGF/p75 integration inhibitor project, biochemical, TR-FRET; shares compounds with LEDGF integ inh; TR-FRET HIV-1 integrase multimerization; activation, % at 7.7 µM; 17% of 2,000 active; AID 1053131, 2014; in the data active = activation above about 8.9%
TRFRET interf: TR-FRET optical interference artefacts, confirmation, artefact control for LEDGF/p75-dependent integration inhibitor project, biochemical, HIV-1 IN multimerization | TR-FRET optical interference counterscreen | inhibition, % at 7.7 µM | 2,000 tested, under 10 active | shares compounds with LEDGF integ inh;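 active = inhibition above the mean over all tested compounds plus 3 SD, which no compound reached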;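 note: 0% = integrase with antibodies and DMSO and 100% = antibodies without integrase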
LEDGF integ conf: inhibitors of HIV-1 IN-LEDGF/p75 DNA integration, confirmation, biochemical, TR-FRET; shares compounds with LEDGF integ inh; TR-FRET LEDGF/p75-dependent HIV-1 integration; inhibition, % at 3.7 µM; 36% of 2,000 active; AID 1053136, 2014; in the data active = inhibition above about 14%
Active calls of the source: *; nt = no result given.

SMILES	DDE Tn6 FP inh	MBD2 DNA inh	UHRF1 binding	LEDGF integ inh	TDP2 inh	DDE Tn7 FP inh	IN multimer up	TRFRET interf	LEDGF integ conf
O=C(Cn1c(=O)sc2ccccc21)NCc1ccccn1	1	4	2	19*	3	-1	0	1	1
O=[N+]([O-])c1cccc(/C=C/c2ccncc2)c1	-3	0	-10	19*	15	-3	0	1	0
COc1ccc(N2C(=O)CSC2c2cccc(F)c2)cc1 (centres undefined)	6	3	13	29*	6	4	1	-7	-9
CCC1(CC)Cc2ccccc2-c2nc(NCCCO)[nH]c(=O)c21	0	2	3	14*	-11	2	0	-2	6
COc1ccc(C(CNCC(O)COc2c(C)ccc(C)c2C)N(C)C)cc1 (centres undefined)	-9	-6	-3	14*	-5	-1	0	2	3
CCN(c1ccccc1)S(=O)(=O)c1cc(OC)ccc1OC	3	-3	-1	52*	-3	-1	-3	10	-8
CCCCc1c(-c2ccccc2OC)ncn1Cc1ccccc1	-1	2	1	2	0	5	nt	nt	nt
CCCCn1c(NC(=O)c2ccccc2)nc2ccccc21	5	0	-6	26*	-25	3	-1	7	25*
CC(C)N1CCc2c(sc(NC(=O)c3nc4ccccc4s3)c2C(N)=O)C1	3	-4	2	-1	-9	-4	nt	nt	nt
NC(=O)C1(c2ccccc2)CCC(=O)N1c1ccccc1 (centres undefined)	3	3	3	35*	1	9	1	-4	-1
C#CCNC(=O)C[C@H]1C[C@@]2(C(=O)OC)C(=C[C@H](C(C)(C)C)O[C@@H]2C)N(Cc2ccc(Cl)cc2Cl)C1=O	-10	6	2	-2	0	-4	nt	nt	nt
COCCN1C(=O)C2=C(C1=O)C1N(C)c3ccccc3[C@@]13C[C@@H](CO)N(C(=O)CCC(=O)OC)C3=N2 (some centres undefined)	13	-2	0	-2	0	9	nt	nt	nt
Cc1cn([C@H]2C[C@H](O)[C@@H](CCC(=O)NCc3cccc4ccccc34)O2)c(=O)[nH]c1=O	7	-7	-2	15*	-1	4	0	0	0
O=C(c1ccccc1)c1ccc2nc(-c3ccco3)c(-c3ccco3)nc2c1	0	-3	-4	18*	15	-5	2	-6	35*
Oc1ccc(N=Nc2cccc(Cl)c2)cc1C=Nc1ccc(N2CCOCC2)cc1	-1	3	2	13	-1	-8	nt	nt	nt
CCN(C[C@H]1N[C@@](C)(C(=O)OC)[C@H]2C(=O)N(C)C(=O)[C@@H]12)S(=O)(=O)c1ccc(C)cc1	4	-7	-1	34*	-7	1	-3	12	-1
Cc1cc(C)cc(CC2CC(=O)N(c3cc(C)ccc3C)C2=O)c1 (centres undefined)	10	-2	-1	-1	9	2	nt	nt	nt
C[C@H](O)[C@@H]1CN2CCc3c([nH]c4c(-c5ccccc5)cccc34)[C@@H]2C[C@@H]1N(C)C(=O)Nc1ccccc1	-2	-3	-1	2	-2	2	nt	nt	nt
Cc1ccc(CN2CCN(C(=O)c3ccncc3)CC2)cc1	-1	-2	1	75*	13	-3	0	-1	4
CCn1c(=O)[nH]c2cc(Cl)c(Cl)cc21	-7	1	0	16*	6	-2	-3	13	-1
COC(=O)C1=C(C)N(CC(C)C)C(=S)NC1c1cccc(Br)c1 (centres undefined)	4	1	1	1	8	5	nt	nt	nt
Cc1ccc(S(=O)(=O)n2nc(-c3cccnc3)nc2N)cc1	-3	5	4	-1	-14	-4	nt	nt	nt
CC(C)Cc1cc(CN2CCCC(CO)(Cc3cccc(Cl)c3)C2)[nH]n1 (centres undefined)	3	5	-2	4	2	5	nt	nt	nt
Cn1nnnc1SCC(=O)N1CCN(c2ccc(Cl)cc2)CC1	5	2	-1	57*	7	6	1	-3	2
CCOC(=O)Nc1cccc(Cl)c1C	-2	2	-1	3	-3	3	nt	nt	nt
SMILES	DDE Tn6 FP inh	MBD2 DNA inh	UHRF1 binding	LEDGF integ inh	TDP2 inh	DDE Tn7 FP inh	IN multimer up	TRFRET interf	LEDGF integ conf
Cc1nc(SCC(=O)Nc2c(C)n(C)n(-c3ccccc3)c2=O)[nH]c(=O)c1Cc1ccccc1	-1	1	1	3	4	0	nt	nt	nt
CC(C)C[C@H]1CNC(=O)C(=O)N1C[C@H](Cc1ccc(O)cc1)NC(=O)Cc1ccccc1	5	4	3	75*	4	0	1	-3	-5
O=C(CCl)Nc1ccc(S(=O)(=O)NC2=NCCCCC2)cc1	-1	2	4	17*	-16	-9	-1	3	-3
CCOC(=O)C1=C(N)n2c(s/c(=C/c3ccco3)c2=O)=C(C(=O)OC)C1c1ccco1 (centres undefined)	1	1	20	48*	8	-1	0	-1	3
Cc1cccc(NC(=S)Nc2ccc(N3CCOCC3)cc2)c1C	-6	-1	0	21*	19	-1	-2	9	6
CCCCn1c(NC(=O)C2CCCCC2)nc2ccccc21	-2	2	0	28*	-15	-8	1	-3	17*
N[C@H]1CC[C@@H]2SC[C@@H](C(=O)O)N2C1=O	4	8	16	1	9	1	nt	nt	nt
